{"source": "ChEMBL document CHEMBL4689842", "about": "“EUbOPEN Chemogenomics Library wave 1” (2021)", "test_system": "Fibroblast", "assay": "Multiplex assay against human fibroblast", "format": "toxicity, cell-based", "in_short": "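Four dyes were applied at seeding to live cells: Hoechst33342, BioTracker Green Microtubule Cytoskeleton Dye, MitoTracker Red and Annexin V Alexa Fluor 680. Imaging after compound addition used a CQ1 microscope at 37°C and 5% CO2. CellPathfinder machine-learning gating then sorted cells into Hoechst high-intensity objects or normal cells, normal cells into healthy, pyknosed or fragmented nuclei, and pyknosed cells into mitotic or apoptotic, with tubulin, mitochondrial-mass and membrane-permeability phenotypes given as per cents of healthy-nucleus cells.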", "key": {"[1]": {"conditions": "12 h, 1 µM, compound concentration 1 uM, replicate 1"}, "[2]": {"conditions": "12 h, 1 µM, compound concentration 1 uM, replicate 2"}, "[3]": {"conditions": "12 h, 10 µM, compound concentration 10 uM, replicate 1"}, "[4]": {"conditions": "12 h, 10 µM, compound concentration 10 uM, replicate 2"}, "[5]": {"conditions": "24 h, 1 µM, compound concentration 1 uM, replicate 1"}, "[6]": {"conditions": "24 h, 1 µM, compound concentration 1 uM, replicate 2"}, "[7]": {"conditions": "24 h, 10 µM, compound concentration 10 uM, replicate 1"}, "[8]": {"conditions": "24 h, 10 µM, compound concentration 10 uM, replicate 2"}, "[9]": {"conditions": "48 h, 10 µM, compound concentration 10 uM, replicate 1"}, "[10]": {"conditions": "48 h, 10 µM, compound concentration 10 uM, replicate 2"}}, "note": "“And” between values parts separate entries of the source, which are not always exact repeats. Equal values may be shown once."}
{"smiles": "NC(=O)Nc1cc(-c2cccc(F)c2)sc1C(=O)N[C@H]1CCCNC1", "note": "[AZD-7762]", "values": [{"measurement": "Population Apoptotic (%)", "setting": "[1]", "result": 69, "unit": "%"}, {"measurement": "Population Fragmented Nuclei (%)", "setting": "[1]", "result": 20, "unit": "%"}, {"measurement": "Population Healthy Nuclei (%)", "setting": "[1]", "result": 62, "unit": "%"}, {"measurement": "Population Hoechst High Intensity Objects (%)", "setting": "[1]", "result": 14, "unit": "%"}, {"measurement": "Population Membrane Permeable-Phenotype (%)", "setting": "[1]", "result": 8, "unit": "%"}, {"measurement": "Population Mitochondria Different-Phenotype (%)", "setting": "[1]", "result": 0, "unit": "%"}, {"measurement": "Population Mitotic Cells (%)", "setting": "[1]", "result": 30, "unit": "%"}, {"measurement": "Population Normal (%)", "setting": "[1]", "result": 85, "unit": "%"}, {"measurement": "Population Pyknosed Nuclei (%)", "setting": "[1]", "result": 17, "unit": "%"}, {"measurement": "Population Tubulin-Different-Phenotype (%)", "setting": "[1]", "result": 1, "unit": "%"}, {"measurement": "Total Cell Count", "setting": "[1]", "result": 226}, {"measurement": "Population Apoptotic (%)", "setting": "[2]", "result": 60, "unit": "%"}, {"measurement": "Population Fragmented Nuclei (%)", "setting": "[2]", "result": 42, "unit": "%"}, {"measurement": "Population Healthy Nuclei (%)", "setting": "[2]", "result": 49, "unit": "%"}, {"measurement": "Population Hoechst High Intensity Objects (%)", "setting": "[2]", "result": 29, "unit": "%"}, {"measurement": "Population Membrane Permeable-Phenotype (%)", "setting": "[2]", "result": 16, "unit": "%"}, {"measurement": "Population Mitochondria Different-Phenotype (%)", "setting": "[2]", "result": 3, "unit": "%"}, {"measurement": "Population Mitotic Cells (%)", "setting": "[2]", "result": 40, "unit": "%"}, {"measurement": "Population Normal (%)", "setting": "[2]", "result": 70, "unit": "%"}, {"measurement": "Population Pyknosed Nuclei (%)", "setting": "[2]", "result": 8, "unit": "%"}, {"measurement": "Population Tubulin-Different-Phenotype (%)", "setting": "[2]", "result": 13, "unit": "%"}, {"measurement": "Total Cell Count", "setting": "[2]", "result": 87}, {"measurement": "Population Apoptotic (%)", "setting": "[3]", "result": "73% and 68%"}, {"measurement": "Population Fragmented Nuclei (%)", "setting": "[3]", "result": "47% and 34%"}, {"measurement": "Population Healthy Nuclei (%)", "setting": "[3]", "result": "35% and 51%"}, {"measurement": "Population Hoechst High Intensity Objects (%)", "setting": "[3]", "result": "16% and 18%"}, {"measurement": "Population Membrane Permeable-Phenotype (%)", "setting": "[3]", "result": "6% and 7%"}, {"measurement": "Population Mitochondria Different-Phenotype (%)", "setting": "[3]", "result": 3, "unit": "%"}, {"measurement": "Population Mitotic Cells (%)", "setting": "[3]", "result": "26% and 31%"}, {"measurement": "Population Normal (%)", "setting": "[3]", "result": "83% and 81%"}, {"measurement": "Population Pyknosed Nuclei (%)", "setting": "[3]", "result": "17% and 14%"}, {"measurement": "Total Cell Count", "setting": "[3]", "result": "106 and 295"}, {"measurement": "Population Apoptotic (%)", "setting": "[4]", "result": "46% and 44%"}, {"measurement": "Population Fragmented Nuclei (%)", "setting": "[4]", "result": "22% and 60%"}, {"measurement": "Population Healthy Nuclei (%)", "setting": "[4]", "result": "25% and 27%"}, {"measurement": "Population Membrane Permeable-Phenotype (%)", "setting": "[4]", "result": "21% and 20%"}, {"measurement": "Population Mitotic Cells (%)", "setting": "[4]", "result": "53% and 55%"}, {"measurement": "Population Normal (%)", "setting": "[4]", "result": "94% and 67%"}, {"measurement": "Population Tubulin-Different-Phenotype (%)", "setting": "[4]", "result": "21% and 35%"}, {"measurement": "Total Cell Count", "setting": "[4]", "result": "79 and 110"}, {"measurement": "Population Apoptotic (%)", "setting": "[5]", "result": 61, "unit": "%"}, {"measurement": "Population Fragmented Nuclei (%)", "setting": "[5]", "result": 25, "unit": "%"}, {"measurement": "Population Healthy Nuclei (%)", "setting": "[5]", "result": 62, "unit": "%"}, {"measurement": "Population Hoechst High Intensity Objects (%)", "setting": "[5]", "result": 14, "unit": "%"}, {"measurement": "Population Membrane Permeable-Phenotype (%)", "setting": "[5]", "result": 11, "unit": "%"}, {"measurement": "Population Mitochondria Different-Phenotype (%)", "setting": "[5]", "result": 1, "unit": "%"}, {"measurement": "Population Mitotic Cells (%)", "setting": "[5]", "result": 38, "unit": "%"}, {"measurement": "Population Normal (%)", "setting": "[5]", "result": 85, "unit": "%"}, {"measurement": "Population Pyknosed Nuclei (%)", "setting": "[5]", "result": 12, "unit": "%"}, {"measurement": "Population Tubulin-Different-Phenotype (%)", "setting": "[5]", "result": 2, "unit": "%"}, {"measurement": "Total Cell Count", "setting": "[5]", "result": 238}, {"measurement": "Population Apoptotic (%)", "setting": "[6]", "result": 0, "unit": "%"}, {"measurement": "Population Fragmented Nuclei (%)", "setting": "[6]", "result": 40, "unit": "%"}, {"measurement": "Population Healthy Nuclei (%)", "setting": "[6]", "result": 60, "unit": "%"}, {"measurement": "Population Hoechst High Intensity Objects (%)", "setting": "[6]", "result": 26, "unit": "%"}, {"measurement": "Population Membrane Permeable-Phenotype (%)", "setting": "[6]", "result": 10, "unit": "%"}, {"measurement": "Population Mitochondria Different-Phenotype (%)", "setting": "[6]", "result": 0, "unit": "%"}, {"measurement": "Population Mitotic Cells (%)", "setting": "[6]", "result": 0, "unit": "%"}, {"measurement": "Population Normal (%)", "setting": "[6]", "result": 73, "unit": "%"}, {"measurement": "Population Pyknosed Nuclei (%)", "setting": "[6]", "result": 0, "unit": "%"}, {"measurement": "Population Tubulin-Different-Phenotype (%)", "setting": "[6]", "result": 10, "unit": "%"}, {"measurement": "Total Cell Count", "setting": "[6]", "result": 68}, {"measurement": "Population Apoptotic (%)", "setting": "[7]", "result": "37% and 82%"}, {"measurement": "Population Fragmented Nuclei (%)", "setting": "[7]", "result": "47% and 41%"}, {"measurement": "Population Healthy Nuclei (%)", "setting": "[7]", "result": "44% and 47%"}, {"measurement": "Population Hoechst High Intensity Objects (%)", "setting": "[7]", "result": "27% and 14%"}, {"measurement": "Population Mitochondria Different-Phenotype (%)", "setting": "[7]", "result": "4% and 0%"}, {"measurement": "Population Normal (%)", "setting": "[7]", "result": "72% and 85%"}, {"measurement": "Population Pyknosed Nuclei (%)", "setting": "[7]", "result": "8% and 10%"}, {"measurement": "Total Cell Count", "setting": "[7]", "result": "129 and 316"}, {"measurement": "Population Apoptotic (%)", "setting": "[8]", "result": "57% and 92%"}, {"measurement": "Population Healthy Nuclei (%)", "setting": "[8]", "result": "32% and 16%"}, {"measurement": "Population Hoechst High Intensity Objects (%)", "setting": "[8]", "result": "29% and 20%"}, {"measurement": "Population Membrane Permeable-Phenotype (%)", "setting": "[8]", "result": 100, "unit": "%"}, {"measurement": "Population Normal (%)", "setting": "[8]", "result": "70% and 80%"}, {"measurement": "Population Pyknosed Nuclei (%)", "setting": "[8]", "result": 66, "unit": "%"}, {"measurement": "Total Cell Count", "setting": "[8]", "result": "115 and 75"}, {"measurement": "Population Apoptotic (%)", "setting": "[9]", "result": 25, "unit": "%"}, {"measurement": "Population Fragmented Nuclei (%)", "setting": "[9]", "result": 59, "unit": "%"}, {"measurement": "Population Healthy Nuclei (%)", "setting": "[9]", "result": 36, "unit": "%"}, {"measurement": "Population Hoechst High Intensity Objects (%)", "setting": "[9]", "result": 31, "unit": "%"}, {"measurement": "Population Membrane Permeable-Phenotype (%)", "setting": "[9]", "result": 17, "unit": "%"}, {"measurement": "Population Mitochondria Different-Phenotype (%)", "setting": "[9]", "result": 4, "unit": "%"}, {"measurement": "Population Mitotic Cells (%)", "setting": "[9]", "result": 75, "unit": "%"}, {"measurement": "Population Normal (%)", "setting": "[9]", "result": 68, "unit": "%"}, {"measurement": "Population Pyknosed Nuclei (%)", "setting": "[9]", "result": 3, "unit": "%"}, {"measurement": "Population Tubulin-Different-Phenotype (%)", "setting": "[9]", "result": 24, "unit": "%"}, {"measurement": "Total Cell Count", "setting": "[9]", "result": 162}, {"measurement": "Population Apoptotic (%)", "setting": "[10]", "result": 100, "unit": "%"}, {"measurement": "Population Healthy Nuclei (%)", "setting": "[10]", "result": 37, "unit": "%"}, {"measurement": "Population Hoechst High Intensity Objects (%)", "setting": "[10]", "result": 13, "unit": "%"}, {"measurement": "Population Mitochondria Different-Phenotype (%)", "setting": "[10]", "result": 2, "unit": "%"}, {"measurement": "Population Mitotic Cells (%)", "setting": "[10]", "result": 0, "unit": "%"}, {"measurement": "Population Normal (%)", "setting": "[10]", "result": 86, "unit": "%"}, {"measurement": "Population Pyknosed Nuclei (%)", "setting": "[10]", "result": 2, "unit": "%"}, {"measurement": "Population Tubulin-Different-Phenotype (%)", "setting": "[10]", "result": 14, "unit": "%"}, {"measurement": "Total Cell Count", "setting": "[10]", "result": 126}]}
